# In the library only some 4.1% were active in any assay of this set; here they are far more common.
# KCNK9 block = KCNK9 potassium channel inhibitors, primary screen, HEK293 cells, thallium flux. Potassium channel subfamily K member 9 (Homo sapiens), Q9NPC2. AID 488922, 2010. B-score at 10 µM. actives 1.2% (n = 310,000). FluxOR thallium flux fluorescence; hits give low values;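 active means ratio B-score over 3 SD below the library mean, with starting fluorescence within 5 SD of its mean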;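 further: negative B-score means less thallium flux so channel inhibition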
# hERG rescue = hERG rescue from dofetilide block, primary screen, cell-based, CHO-hERG, FluxOR thallium flux, dofetilide IC70; dofetilide IC70 present; Voltage-gated inwardly rectifying potassium channel KCNH2 (Homo sapiens), Q12809; activation (rescue from dofetilide block), less the hit threshold, % at 10 µM; actives 0.51% (n = 310,000);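 active means activation above the mean of controls blocked by dofetilide plus 5 SD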;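 further: thallium influx through hERG after potassium depolarization seen as dye fluorescence rise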
# Cl transport mod = KCC2 cotransporter modulators, thallium flux, primary screen, cell-based, HEK293 KCC2, FluoZin-2 fluorescence, MLSMR. Solute carrier family 12 member 5 (Homo sapiens), Q9H2X9. KCC2 cells, thallium flux FluoZin-2 fluorescence. B-score of Tl+ flux slope (higher = more flux/activation; lower = inhibition) at 10 µM. actives 2.2% (n = 190,000);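 active means thallium flux slope and its plate-corrected score both differing from the plate sample mean at a set confidence after two filtering rounds, in either direction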;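 further: slope of fluorescence scaled to starting intensity during 10 to 20 s after thallium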
# KCNQ1 act = potentiators or activators of KCNQ1 channel, primary screen, cell-based, thallium flux, high-throughput; Potassium voltage-gated channel subfamily KQT member 1 (Homo sapiens), P51787; CHO-K1 KCNQ1, thallium flux FluxOR fluorescence; hits give high values; B-score at 10 µM; actives 0.35% (n = 310,000); AID 2648, 2010;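 active means fluorescence ratio B-score, a plate-corrected score, at least three library SD, with initial intensity B-score within 5 SD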
#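 Material: CHO-K1 cells stably expressing KCNQ1. Medium: assay buffer for compound exposure, DMSO matched across wells. Reagent: K+/Tl+ depolarizing stimulus. Compound dosing: single-concentration screen. Times: 37 °C overnight plating, 90-min dark dye load, 20-min compound pretreatment. Technique: FluxOR Tl+ flux fluorescence.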
# KCNQ1 block = inhibitors of human KCNQ1 channel, primary screen, cell-based, thallium flux, high-throughput; CHO-K1 KCNQ1, FluxOR thallium flux fluorescence; hits give high values; B-score at 10 µM; actives 1.3% (n = 310,000);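 active means compounds whose thallium flux B-score, printed positive for inhibition, exceeds three library SD while starting fluorescence stays within three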;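 further: channel opened by potassium depolarization with thallium stimulus after 20 min compound exposure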
# KCNK3 inh = human KCNK3 channel inhibitors, primary screen, CHO cells, FluxOR thallium flux, B-score; FluxOR fluorescence; hits give low values; B-score at 10 µM; actives 0.84% (n = 340,000); AID 602410, 2012;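 active means B-score under library mean minus 4 SD, starting fluorescence ratio at most library mean plus 5 SD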;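 further: more negative B-score means stronger inhibition of thallium flux through KCNK3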
# Target sequence (O14649 whole entry, looked up): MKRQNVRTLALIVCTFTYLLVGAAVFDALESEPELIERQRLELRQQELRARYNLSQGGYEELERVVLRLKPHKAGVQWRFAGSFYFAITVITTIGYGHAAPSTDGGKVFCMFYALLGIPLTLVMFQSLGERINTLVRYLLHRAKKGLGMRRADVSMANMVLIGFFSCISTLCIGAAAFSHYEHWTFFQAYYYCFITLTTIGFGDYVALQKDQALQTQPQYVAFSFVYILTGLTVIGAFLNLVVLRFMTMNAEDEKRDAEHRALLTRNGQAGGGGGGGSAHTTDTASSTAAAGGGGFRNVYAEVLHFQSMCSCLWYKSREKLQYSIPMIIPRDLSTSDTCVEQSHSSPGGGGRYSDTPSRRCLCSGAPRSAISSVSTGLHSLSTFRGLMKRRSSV
# KCC2 secondary = KCC2 modulators in sodium-free buffer, confirmation, cell-based, HEK293 KCC2, thallium flux, secondary assay; shares compounds with Cl transport mod; FluoZin2 fluorescence; hits give high values; normalised thallium flux (F/F0 slope) at 10 µM; actives 15% (n = 3,700); AID 1713, 2009;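 active means thallium flux slope above the same plate's solvent-only control mean plus 3 SD; inconclusive means the two replicate wells disagree; inactive means no significant difference from solvent-only control wells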
# KCC2 bumet counter = thallium flux persisting under bumetanide in KCC2 cells, confirmation, counter-screen for KCC2 modulator project, cell-based, HEK293 KCC2, FluoZin2, secondary assay 3; shares compounds with Cl transport mod; HEK293-KCC2 + bumetanide/ouabain; hits give high values; normalized thallium flux at 10 µM; actives 49% (n = 3,700);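 active means thallium entry rate above the same plate's blocked-transporter control wells by more than 3 SD; inconclusive means the two repeat wells disagree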;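 further: raw slope of fluorescence over initial fluorescence between 10 and 20 s after thallium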
# KCC2 sec2 = KCC2 modulators without ouabain present, confirmation, cell-based, HEK293 KCC2, thallium flux, FluoZin2, secondary assay 2; shares compounds with Cl transport mod; thallium flux FluoZin2 fluorescence; actives lie on both sides; F/F0 rise rate, 10–20 s post-thallium; normalized thallium flux at 10 µM; actives 23% (n = 3,700);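 active means thallium flux slope more than 3 SD above or below the plate's solvent-only control mean, mostly below; inconclusive means the two repeat wells disagreed; inactive means no significant shift from solvent-only controls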;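 further: raw slope with 0.1% DMSO as baseline and bumetanide as block control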
# HEK counter1 = thallium flux modulation in parental HEK cells, confirmation, counter-screen for KCC2 modulator project, cell-based, counterscreen 1. shares compounds with Cl transport mod. HEK293 parental cells, thallium flux FluoZin2, ouabain; baseline-ratio fluorescence slope, 10–20 s after thallium. thallium flux rate (normalised fluorescence) at 10 µM. actives 46% (n = 3,700). AID 1716, 2009;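 active means thallium flux rate significantly above the same plate's solvent-only control wells, beyond their mean plus 3 SD; inconclusive means the two replicate wells gave conflicting results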
# KCC2 retest ouab = KCC2 inhibitors and activators, ouabain retest, confirmation, HEK-KCC2 cells. shares compounds with Cl transport mod. HEK293-KCC2, thallium flux FluoZin2 fluorescence; bidirectional: low = inhibitor, high = activator. raw Tl+ flux slope (below DMSO = inhibition, above = activation) at 10 µM. actives 48% (n = 3,700);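 active means thallium flux slope beyond 3 SD from same-plate DMSO control mean in most replicates, usually higher, sometimes lower; inconclusive means repeat tests gave conflicting results; inactive means no significant difference from controls in most replicates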;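 further: slope of initial-normalized fluorescence between seconds 10 and 20 after thallium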
# HEK293 Tl flux2 = native HEK Tl+ uptake effects, second counter-screen – HEK cells, counterscreen 2, counter-screen for KCC2 modulator project, confirmation; thallium flux slope at 10 µM; AID 1718, 2009; HEK293 parental, thallium flux FluoZin-2 fluorescence slope; actives 33% (n = 3,700); shares compounds with Cl transport mod;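 active means thallium flux slope above the same plate's solvent-control mean plus 3 SD in both duplicate wells; inconclusive means duplicate wells that disagreed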;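 further: run without ouabain in cells lacking the KCC2 cotransporter; slope of fluorescence scaled to its starting value between 10 and 20 s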
# Numbers without * were called inactive; i = inactive; u = inconclusive; x = no result given.
SMILES,KCNK9 block,hERG rescue,Cl transport mod,KCNQ1 act,KCNQ1 block,KCNK3 inh,KCC2 secondary,KCC2 bumet counter,KCC2 sec2,HEK counter1,KCC2 retest ouab,HEK293 Tl flux2
CN1C(=O)/C(=C/c2cc3c(cc2Br)OCO3)NC1=S,i,-4,7.1*,i,i,i,u,0.023*,0.033,0.013*,0.031*,0.011
CS(=O)(=O)Nc1cccc(C2=NN(S(=O)(=O)c3ccc(F)cc3)C(c3cccs3)C2)c1 (stereo not drawn),i,-15,-0.25,i,i,i,x,x,x,x,x,x
CC(C)n1c(SCC(=O)Nc2ccccc2N2CCOCC2)nc2c1c(=O)n(C)c(=O)n2C,i,-1,x,i,i,i,0.0065,0.0042,0.03,0.0075,0.018,0.0098
CC(C)(C)c1ccc(NC(=O)C(=O)C2C(=O)Nc3ccccc32)cc1 (stereo not drawn),i,5.7*,7.9*,i,i,i,0.0057,0.025*,u,0.018*,0.028*,0.02*
O=C(c1ccc(F)cc1)C(C(=O)N1CCCCC1)n1ccccc1=O (stereo not drawn),i,-17,-0.32,i,i,i,x,x,x,x,x,x
Cc1ccc2cc(C(c3nnnn3C(C)(C)C)N3CCCCCC3)c(=O)[nH]c2c1 (stereo not drawn),i,-8,x,i,i,i,0.0091,0.0068,0.03,0.0069,0.025,0.011
COc1cc(OC)cc(-c2cc3nc(C)c(CCC(=O)Nc4nc(C)cs4)c(C)n3n2)c1,i,0,-0.066,i,i,i,x,x,x,x,x,x
Cc1ccccc1Nc1nc(=O)c2cc([N+](=O)[O-])ccc2s1,i,-1,4.2*,i,i,i,0.0057,0.02*,0.036,0.016*,0.031*,0.016*
O=C(NC(=S)Nc1ccccc1[N+](=O)[O-])c1ccco1,i,0,25*,i,i,i,0.017*,0.077*,0.038,0.032*,0.064*,0.016*
O=C(NC(=S)Nc1ncc(Br)cc1Br)c1cncc(Br)c1,i,-6,3.5,i,i,i,x,x,x,x,x,x
Nc1c(C(=O)c2ccccc2)sc2snc(SCC(=O)c3ccccc3)c12,i,-23,x,i,i,i,0.0084,0.0066,0.03,0.0072,0.019,0.01
CCCCC(c1nnnn1CC1CCCO1)N1CCN(c2nc3ccccc3s2)CC1 (stereo not drawn),i,-11,-4.1*,i,i,i,0.0059,0.0041,0.023*,u,0.012*,0.0095

# Compound activity from PubChem.
